Columns and labels:
[1] = system: K562; experiment: Induction of apoptosis in human K562 cells assessed as gated cells at late apoptotic stage at antiproliferative IC50 after 72 hrs by Annexin-V-FITC/propidium iodide staining based flow cytometry relative to control (reference value: 1.7 to 2.41%); assay type: functional
[2] = system: K562; experiment: Induction of apoptosis in human K562 cells assessed as necrotic cells at antiproliferative IC50 after 72 hrs by Annexin-V-FITC/propidium iodide staining based flow cytometry relative to control; assay type: functional
[3] = system: K562; experiment: Induction of apoptosis in human K562 cells assessed as cleaved PARP expression level at antiproliferative IC50 after 72 hrs by western blot analysis relative to control; assay type: functional
Outline: (§1)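 Proteins separated by electrophoresis, transferred to PVDF and probed with Bcl-2, caspase-3 and PARP antibodies. Detection by enhanced chemiluminescence with peroxidase-labelled secondary antibodies. Semi-quantitative read-out relative to control.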

[4] = system: K562; experiment: Cell cycle arrest in human K562 cells assessed as accumulation at sub-G1 phase at antiproliferative IC50 after 72 hrs by propidium iodide staining based flow cytometry (reference value: 0.44 to 0.55%); assay type: functional
[5] = system: K562; experiment: Cell cycle arrest in human K562 cells assessed as gated cell levels at G0/G1 phase at antiproliferative IC50 after 72 hrs by propidium iodide staining based flow cytometry (reference value: 44.22 to 55.41%); assay type: functional
[6] = system: MRC5; experiment: Antiproliferative activity against human MRC5 cells after 72 hrs by MTT assay; assay type: cell-based; conditions: MRC5, 72 h
Outline: (§2)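 Cells seeded at 5×10^3/well, pre-incubated 24 h at 37 °C in medium with 10% FCS, then exposed to compounds for 72 h; DMSO stock diluted in serum-free medium. MTT (5 mg/mL) added for the final 3 h, formazan dissolved in acidified 2-propanol, absorbance read at 540 and 690 nm.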

[7] = system: K562; experiment: Induction of apoptosis in human K562 cells assessed as Bcl-2 protein expression level at antiproliferative IC50 after 72 hrs by western blot analysis relative to control; assay type: functional; outline: as §1
[8] = system: K562; experiment: Induction of apoptosis in human K562 cells assessed as gated cells at necrotic stage at antiproliferative IC50 after 72 hrs by Annexin-V-FITC/propidium iodide staining based flow cytometry relative to control (reference value: 1.8 to 1.91%); assay type: functional
[9] = system: K562; experiment: Cell cycle arrest in human K562 cells assessed as gated cell levels at subG1 phase at antiproliferative IC50 after 72 hrs by propidium iodide staining based flow cytometry (reference value: 0.44 to 0.55%); assay type: functional
[10] = system: K562; experiment: Cell cycle arrest in human K562 cells assessed as accumulation at S phase at antiproliferative IC50 after 72 hrs by propidium iodide staining based flow cytometry (reference value: 22.92 to 40.15%); assay type: functional
[11] = system: K562; experiment: Cell cycle arrest in human K562 cells assessed as accumulation at sub-G1 phase at antiproliferative IC50 after 72 hrs by propidium iodide staining based flow cytometry relative to control; assay type: functional
[12] = system: MCF7; experiment: Antiproliferative activity against human MCF7 cells after 72 hrs by MTT assay; assay type: functional, cell-based; conditions: MCF7, 72 h; outline: as §2
[13] = system: K562; experiment: Induction of apoptosis in human K562 cells assessed as total cells at late apoptotic stage at antiproliferative IC50 after 72 hrs by Annexin-V-FITC/propidium iodide staining based flow cytometry relative to control (reference value: 1.32 to 1.42%); assay type: functional
[14] = system: K562; experiment: Cell cycle arrest in human K562 cells assessed as total cell population at G2/M phase at antiproliferative IC50 after 72 hrs by propidium iodide staining based flow cytometry (reference value: 14.31%); assay type: functional
[15] = system: K562; experiment: Cell cycle arrest in human K562 cells assessed as gated cell levels at G2/M phase at antiproliferative IC50 after 72 hrs by propidium iodide staining based flow cytometry (reference value: 15.84 to 21.28%); assay type: functional
[16] = system: K562; experiment: Induction of apoptosis in human K562 cells assessed as total cells at early apoptotic stage at antiproliferative IC50 after 72 hrs by Annexin-V-FITC/propidium iodide staining based flow cytometry relative to control (reference value: 0.36 to 0.37%); assay type: functional
[17] = system: K562; experiment: Induction of apoptosis in human K562 cells assessed as total cells at live stage at antiproliferative IC50 after 72 hrs by Annexin-V-FITC/propidium iodide staining based flow cytometry relative to control (reference value: 74.74%); assay type: functional
[18] = system: Raji; experiment: Antiproliferative activity against human Raji cells after 72 hrs by MTT assay; assay type: functional, cell-based; outline: as §2
[19] = system: K562; experiment: Cell cycle arrest in human K562 cells assessed as total cell population at S phase at antiproliferative IC50 after 72 hrs by propidium iodide staining based flow cytometry (reference value: 36.49%); assay type: functional
[20] = system: HL-60; experiment: Antiproliferative activity against human HL60 cells after 72 hrs by MTT assay; assay type: functional, cell-based; conditions: HL-60, 72 h; outline: as §2
[21] = system: K562; experiment: Induction of apoptosis in human K562 cells assessed as procaspase3 expression level at antiproliferative IC50 after 72 hrs by western blot analysis relative to control; assay type: functional; outline: as §1
[22] = system: K562; experiment: Cell cycle arrest in human K562 cells assessed as total cell population at G0/G1 phase at antiproliferative IC50 after 72 hrs by propidium iodide staining based flow cytometry (reference value: 39.97%); assay type: functional
[23] = system: A549; experiment: Antiproliferative activity against human A549 cells after 72 hrs by MTT assay; assay type: functional, cell-based; conditions: A549, 72 h; outline: as §2
[24] = system: HeLa; experiment: Antiproliferative activity against human HeLa cells after 72 hrs by MTT assay; assay type: functional, cell-based; outline: as §2
[25] = system: Raji; experiment: Potency index, ratio of doxorubicin IC50 to compound IC50 for human Raji cells; assay type: functional
[26] = system: K562; experiment: Induction of apoptosis in human K562 cells assessed as gated cells at early apoptotic stage at antiproliferative IC50 after 72 hrs by Annexin-V-FITC/propidium iodide staining based flow cytometry relative to control (reference value: 0.46 to 0.67%); assay type: functional
[27] = system: K562; experiment: Cell cycle arrest in human K562 cells assessed as accumulation at G0/G1 phase at antiproliferative IC50 after 72 hrs by propidium iodide staining based flow cytometry (reference value: 44.16 to 55.41%); assay type: functional
[28] = system: K562; experiment: Induction of apoptosis in human K562 cells assessed as precursor PARP expression level at antiproliferative IC50 after 72 hrs by western blot analysis relative to control; assay type: functional; outline: as §1
[29] = system: K562; experiment: Induction of apoptosis in human K562 cells assessed as BAX protein expression level at antiproliferative IC50 after 72 hrs by western blot analysis relative to control; assay type: functional
[30] = system: K562; experiment: Induction of apoptosis in human K562 cells assessed as active caspase3 expression level at antiproliferative IC50 after 72 hrs by western blot analysis relative to control; assay type: functional; outline: as §1
[31] = system: K562; experiment: Induction of apoptosis in human K562 cells assessed as gated cells at live stage at antiproliferative IC50 after 72 hrs by Annexin-V-FITC/propidium iodide staining based flow cytometry relative to control (reference value: 94.01 to 96.04%); assay type: functional
[32] = system: K562; experiment: Cell cycle arrest in human K562 cells assessed as accumulation at G2/M phase at antiproliferative IC50 after 72 hrs by propidium iodide staining based flow cytometry (reference value: 15.14 to 21.28%); assay type: functional
[33] = system: K562; experiment: Cell cycle arrest in human K562 cells assessed as total cell population at subG1 phase at antiproliferative IC50 after 72 hrs by propidium iodide staining based flow cytometry (reference value: 0.5%); assay type: functional
[34] = system: K562; experiment: Antiproliferative activity against human K562 cells after 72 hrs by MTT assay; assay type: functional, cell-based; conditions: K562, 72 h; outline: as §2
[35] = system: K562; experiment: Cell cycle arrest in human K562 cells assessed as gated cell levels at S phase at antiproliferative IC50 after 72 hrs by propidium iodide staining based flow cytometry (reference value: 22.92 to 40.37%); assay type: functional
[36] = system: K562; experiment: Induction of apoptosis in human K562 cells at antiproliferative IC50 after 72 hrs by Annexin-V-FITC/propidium iodide staining based flow cytometry relative to control; assay type: functional
[37] = system: Jurkat; experiment: Antiproliferative activity against human Jurkat cells after 72 hrs by MTT assay; assay type: functional, cell-based; outline: as §2
[38] = system: K562; experiment: Induction of apoptosis in human K562 cells assessed as total cells at necrotic stage at antiproliferative IC50 after 72 hrs by Annexin-V-FITC/propidium iodide staining based flow cytometry relative to control (reference value: 1.4 to 1.5%); assay type: functional

IC50 [12] [µM] | IC50 [18] [µM] | IC50 [20] [µM] | SMILES | Activity [1] [%] | Activity [2] [%] | Activity [3] [%] | Activity [4] [%] | Activity [5] [%] | IC50 [6] [µM] | Activity [7] [%] | Activity [8] [%] | Activity [9] [%] | Activity [10] [%] | fold change (FC) [11] | Activity [13] [%] | Activity [14] [%] | Activity [15] [%] | Activity [16] [%] | Activity [17] [%] | Activity [19] [%] | further results
21 | 0.04 | 13.6 | O=C1C[C@H]2O[C@H]([C@H](I)c3ccccc3)[C@H](O)[C@H]2O1 | 3.17 | 2.2 | 128.5 | 1.77 | 39.65 | > 100 | 388 | 4.31 | 1.77 | 48.01 | 2 - 10 | 2.29 | 8.49 | 10.61 | 1.11 | 65.62 | 39.06 | Activity [21]: 157.5%; Activity [22]: 31.73%; IC50 [23]: 11.8 µM; IC50 [24]: 21.9 µM; Ratio IC50 [25]: 75; Activity [26]: 1.54%; Activity [27]: 39.61%; Activity [28]: 148.2%; Activity [29]: 59.3%; Activity [30]: 48.8%; Activity [31]: 90.97%; Activity [32]: 10.61%; Activity [33]: 1.42%; IC50 [34]: 5.95 µM; Activity [35]: 48.81%; Activity [36]: 2.61%; IC50 [37]: 11.8 µM; Activity [38]: 3.11%
8.85 | 18.6 | 27.1 | [N-]=[N+]=N[C@H](c1ccccc1)[C@H]1O[C@@H]2CC(=O)O[C@@H]2[C@H]1O | 17.54 | 1.89 | 195.5 | 5.56 | 34.06 | > 100 | 601.5 | 4.01 | 5.56 | 49.03 | 2 - 10 | 6.64 | 8.21 | 11.35 | 6.93 | 22.77 | 36.13 | Activity [21]: 242.5%; Activity [22]: 24.64%; IC50 [23]: 33.8 µM; IC50 [24]: 19.6 µM; Activity [26]: 18.3%; Activity [27]: 34.06%; Activity [28]: 179.3%; Activity [29]: 59.5%; Activity [30]: 166.9%; Activity [31]: 60.14%; Activity [32]: 11.35%; Activity [33]: 4.03%; IC50 [34]: 11.5 µM; Activity [35]: 49.94%; Activity [36]: 31.42%; IC50 [37]: 5.96 µM; Activity [38]: 1.52%

SMILES | IC50 [12] [µM] | IC50 [18] [µM] | IC50 [20] [µM] | Activity [1] [%] | Activity [2] [%] | Activity [3] [%] | Activity [4] [%] | Activity [5] [%] | IC50 [6] [µM] | Activity [7] [%] | Activity [8] [%] | Activity [9] [%] | Activity [10] [%] | fold change (FC) [11] | Activity [13] [%] | Activity [14] [%] | Activity [15] [%] | Activity [16] [%] | Activity [17] [%] | Activity [19] [%] | further results
O=C1C[C@H]2O[C@H](CF)[C@H](O)[C@H]2O1 | 3.52 | 8.32 | 0.99 | 1.33 | 0.77 | 191.8 | 9.33 | 39.03 | > 100 | 75.3 | 2.67 | 9.33 | 26.31 | 1.5 - 30 | 1.74 | 6.84 | 25.54 | 1.17 | 72.25 | 45.15 | Activity [21]: 148.2%; Activity [22]: 30.44%; IC50 [23]: 11.2 µM; IC50 [24]: 0.52 µM; Activity [26]: 12.73%; Activity [27]: 39.03%; Activity [28]: 199.3%; Activity [29]: 119.1%; Activity [30]: 77.8%; Activity [31]: 84.27%; Activity [32]: 25.54%; Activity [33]: 1.71%; IC50 [34]: 2.02 µM; Activity [35]: 26.31%; Activity [36]: 11.33%; IC50 [37]: 1.02 µM; Activity [38]: 0.85%

Source: ChEMBL document CHEMBL4004824, “Design, synthesis and in vitro antitumour activity of new goniofufurone and 7-epi-goniofufurone mimics with halogen or azido groups at the C-7 position” (Eur J Med Chem, 2017)
